Screening results: PubChem BioAssay, Sanford-Burnham Center for Chemical Genomics
APJ antagonist – antagonists of human APJ apelin receptor | P35414 | CHO-K1 APJ beta-arrestin complementation, luminescence | inhibition, % at 20 µM | actives 0.32% (n = 330,000) | AID 2521;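 active means inhibition above about 40% at 20 µM, limit read from the data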;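 further: cells challenged with 10 nM apelin-13 agonist together with compound; plate controls were apelin-13 plus DMSO wells for no effect and DMSO wells lacking apelin-13 for full effect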
CXCR6 inh – inhibitors of human CXCR6 receptor; O00574; CHO-K1 PathHunter CXCR6 beta-arrestin, luminescence; inhibition, % at 20 µM; actives 0.36% (n = 360,000); AID 602244; in the data active means inhibition above about 34%, passing the limit was not always enough;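 further: antagonist mode with CXCL16 agonist at 10 nM final; 0% = 10 nM CXCL16 with DMSO and 100% = unstimulated wells without agonist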
CCR6 antagonist – antagonists of human CCR6 receptor | CHO-K1 CCR6 PathHunter beta-arrestin, luminescence, CCL20-stimulated | P51684 | actives 0.49% (n = 340,000) | AID 493098 | inhibition, % at 20 µM;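 active means compounds whose inhibition of the agonist-driven luminescence signal at 20 µM reaches about 50%, limit read from the data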;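 further: cells stimulated with CCL20 at 14 nM final; plate controls were DMSO with CCL20 for no effect and DMSO without agonist for full effect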
Target sequence (P51684 whole entry, looked up): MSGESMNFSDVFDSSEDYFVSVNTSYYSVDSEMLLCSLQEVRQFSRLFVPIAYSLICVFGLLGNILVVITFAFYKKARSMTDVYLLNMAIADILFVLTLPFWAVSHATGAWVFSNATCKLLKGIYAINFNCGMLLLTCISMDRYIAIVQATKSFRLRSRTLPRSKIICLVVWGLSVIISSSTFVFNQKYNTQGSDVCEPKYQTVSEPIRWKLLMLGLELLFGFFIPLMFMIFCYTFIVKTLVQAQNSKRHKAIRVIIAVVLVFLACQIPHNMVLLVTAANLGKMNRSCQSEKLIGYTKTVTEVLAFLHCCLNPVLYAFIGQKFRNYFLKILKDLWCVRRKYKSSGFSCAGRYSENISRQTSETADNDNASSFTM
EBI2 block – EBI2 (human) antagonism. EBI2 beta-arrestin recruitment, luminescence, 7a,25-OHC stimulated. inhibition, % at 5 µM. actives 0.81% (n = 360,000). AID 651636; in the data active means inhibition above about 38%;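 further: enzyme fragment complementation signal reports receptor beta-arrestin coupling in cells; 0% = agonist plus DMSO wells and 100% = wells without agonist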
APJ agonist – APJ receptor agonism | P35414 | CHO-K1 APJ PathHunter beta-arrestin, luminescence; 0% DMSO wells, 100% apelin | activation, % at 20 µM | actives 0.11% (n = 330,000) | AID 2520;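 active means activation more than six SD over the plate average, tested at 20 µM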;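 further: 0% = DMSO alone and 100% = apelin-13 at 10 nM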
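assay system = CHO-K1 APJ beta-arrestin complementation cell line | input = cell density 1000 per well | dosing = compound 20 µM once, DMSO 1% | timing = compound 90 min 25 °C, reagent 1 h | measured by = luminescence from split beta-galactosidase complementation, Galacton Star/Emerald II substrate | read-out basis = APJ agonist activity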
APJ antag confirm – confirmation of human APJ apelin receptor antagonists | shares compounds with APJ antagonist | APJ beta-arrestin recruitment, luminescence, antagonist mode | inhibition, % at 20 µM | actives 66% (n = 950); in the data active means inhibition above about 50%
* marks the source's active call; other numbers are inactive results; / = no result given. Sampled rows, rich in hits. Any-hit rate of the full collection: about 1.5%.

SMILES | APJ antagonist | CXCR6 inh | CCR6 antagonist | EBI2 block | APJ agonist | APJ antag confirm
S=C(N/N=C/c1ccc(Br)cc1)N1CCCCC1 | 11 | -6 | 17 | 37 | -7 | /
O=[N+]([O-])c1ccccc1N/N=C/c1c[nH]c2ccccc12 | 44* | 23 | 41 | 28 | -11 | 104*
OCc1ccc(-c2cncc3nccn23)cc1 | / | 0 | / | -7 | / | /
Cc1ccc(S(=O)(=O)N2CCN(C(=O)NCc3ccc(C(=O)O)cc3)CC2)cc1 | 16 | 0 | 2 | -3 | 2 | /
CCC(CO)NC(=O)c1ccc(-c2nn(C)c(=O)c3ccccc23)cc1 (stereo unspecified) | 50* | 3 | -6 | -3 | 1 | 16
COc1cc(NC(=O)c2ccc(N3CC4CC(C3)c3cccc(=O)n3C4)c(NC(=O)c3ccncc3)c2)cc(OC)c1OC (stereo unspecified) | -7 | -4 | 8 | -2 | -4 | /
CCOC(=O)c1cnc(Nc2nc3ccccc3o2)nc1CSC(=S)N(CC)CC | 46* | 18 | 44 | 26 | -7 | 8
O=[N+]([O-])c1ccc(N/N=C/c2c[nH]c3ccccc23)cc1 | 43* | 31 | 58* | 42* | -13 | 79*
Clc1ccc(-c2nn3c(-c4ccccc4)nnc3s2)cc1 | 43* | -2 | 10 | 8 | -2 | 16
CC(C)(C)c1cc(CCC(=O)NNC(=S)NC(=O)c2ccccc2)cc(C(C)(C)C)c1O | 51* | 58* | 58* | 34 | -9 | 135*
O=C(Nc1ccccc1N1CCN(C(=O)c2ccccc2)CC1)c1ccccc1Cl | 80* | -10 | 7 | -4 | -3 | -9
Cc1cc(=O)[nH]c(N=N/C(=N/Nc2ccc(O)cc2)c2ccccc2)n1 | 59* | 23 | 56* | 5 | -11 | 89*
Cc1cc([N+](=O)[O-])ccc1NC(=S)NC(=O)C(c1ccccc1)c1ccccc1 | 42* | 35 | 53* | 19 | -11 | 52*
O=C(NN1C(=O)/C(=C/c2ccc(O)c(O)c2)SC1=S)c1ccccc1 | 48* | 52* | 64* | 17 | -9 | 106*
COc1cc(/C=C2\SC(=S)N(NC(=O)c3cccnc3)C2=O)ccc1O | 42* | 36 | 49 | 6 | -7 | 95*
COC(=O)C1=C(C)N(Cc2ccccc2)C(=NCC(C)C)N[C@H]1c1cccc(F)c1 | 48* | 2 | 8 | 9 | -4 | 84*
O=C1CCN(Cc2ccccc2)C=C1C(=O)c1ccccc1 | / | 1 | -14 | -6 | / | /
COc1cc(/C=C2\SC(c3ccc(C)cc3)=NC2=O)ccc1O | 58* | 57* | 75* | 17 | -12 | 102*
CC(C)C(NC(=O)c1ccc(C(C)(C)C)cc1)C(=O)NCc1ccccn1 (stereo unspecified) | 41* | 4 | 11 | 6 | -6 | 16
COC(=O)c1ccc(N2NC(=O)/C(=C/c3cc(OC)c(O)c(OC)c3)C2=O)cc1 | 45* | 39 | 49 | -9 | -8 | 33
O=C(c1ccc(NS(=O)(=O)c2ccc(Cl)c(Cl)c2)cc1)N1CCOCC1 | 14 | 1 | 4 | -3 | -4 | /
CCCC(=O)Nc1cc2c(cc1C(=O)c1ccccc1)OCCO2 | 18 | 8 | 12 | -5 | 0 | /
Cc1cccc(NCc2ccc(O)c3ncccc23)c1C | -1 | 0 | 1 | -8 | -4 | /
O=C(Nc1nc(-c2ccccc2)cs1)C1CCCN(S(=O)(=O)c2cccc([N+](=O)[O-])c2)C1 (stereo unspecified) | -12 | -15 | 5 | 1 | -1 | /
CCC(C)[C@H]1COCCS(=O)(=O)N1Cc1ccc(Br)cc1 (stereo partly specified) | 8 | -5 | 11 | 1 | -4 | /
SMILES | APJ antagonist | CXCR6 inh | CCR6 antagonist | EBI2 block | APJ agonist | APJ antag confirm
Cc1ccc2cccc(N)c2n1 | 41* | 0 | 10 | -3 | 2 | 2
ClCCn1cnc2c(SCc3ccccc3)ncnc21 | / | 3 | 16 | -6 | / | /
CC(=O)c1cccc(NC(=S)N2c3ccccc3CC2C)c1 (stereo unspecified) | 14 | 4 | -7 | -2 | -3 | /
Cc1cc(C)n(CCc2nc(-c3cccs3)cs2)n1 | 7 | -6 | 20 | 11 | -1 | /
Cn1c(=O)[nH]c(=O)c2c1nc(N1CCNCC1)n2Cc1cccc2ccccc12 | 41* | 45* | 54* | 13 | -12 | 92*
CC(c1ccccc1)N1C(=O)OC(C)(C)C1(C)O (stereo unspecified) | 72* | 0 | 1 | -2 | 4 | 8
CSC(=NCc1ccco1)NC#N | 44* | 4 | 5 | -14 | 2 | -1
Cc1cc(C)n(CCc2nc(-c3ccco3)cs2)n1 | 56* | 7 | 18 | -5 | -11 | 20
COC(=O)c1sc(N)c(C(=O)OC)c1COC(=O)c1c(C)noc1C | 46* | 58* | 70* | 25 | -8 | 96*
Cn1c(CNC(=O)CNC(=O)c2ccccc2)cc(=O)n(C)c1=O | 6 | -1 | -3 | -19 | -5 | /
N#C/C(=C\c1ccc(O)c(O)c1)C(=O)c1ccc(O)c(O)c1 | 43* | 27 | 54* | 3 | -7 | 57*
COc1ccccc1OCCNC(=O)C(c1ccccc1)c1ccccc1 | 17 | 5 | -3 | 8 | 0 | /
CC(C)Oc1cccc(C(=O)NC(=S)Nc2cccnc2)c1 | 42* | 21 | 38 | -1 | -5 | 50*
O=C(Nc1ccc(O)cc1)c1ccc2c(c1)C(=O)N(Cc1cccnc1)C2=O | 8 | -1 | 5 | -9 | 6 | /
O=C(OCC(=O)N1CCN(c2ccccc2)CC1)c1ccc(O)cc1O | 9 | -1 | 2 | 8 | -12 | /
O=C1C2C3C=CC(C3=C(c3ccccc3)c3ccccc3)C2C(=O)N1CCO (stereo unspecified) | 17 | 11 | -6 | 17 | -5 | /
COc1ccc(-c2ccc(C(=O)Nc3ccc(NC(C)=O)cc3)c3occc23)c(C)c1 | / | -3 | / | -40 | / | /
Cc1nc2cc(OCc3cc(C(=O)NC(C)c4cnn(C)c4)no3)ccc2s1 (stereo unspecified) | 6 | -3 | 4 | -8 | 10 | /
CN1C(=O)/C(=C\c2cc(N=Nc3ccccc3)ccc2O)SC1=S | 68* | 52* | 55* | 7 | -13 | 109*
CCCc1cc(=O)[nH]c(SCC(=O)N(CCOC)c2c(N)n(Cc3ccccc3)c(=O)[nH]c2=O)n1 | 18 | -9 | -1 | -1 | 6 | /
O=S1(=O)c2ccccc2N=NN1Cc1ccc(Cl)c(Cl)c1 | -13 | / | / | / | 6 | /
COc1ccc([C@H]2CC(=O)C=C(c3cccc(OC)c3)C2)cc1 | 17 | 1 | 11 | 34 | -3 | /
Cc1ccc(C(=O)COC(=O)CCC(=O)Nc2ccccc2Cl)cc1[N+](=O)[O-] | 44* | 17 | 33 | 12 | -8 | 75*
